Test results from ChEMBL document CHEMBL3526049 (Drug Metab Dispos, 2012).

What was measured:
[1] = AUC (infinity) in MDR1A knockout Sprague-Dawley rat at 5 mg/kg, po by LC-MS/MS analysis; format: ADME, organism-based; design: time infinity, dose 5 mg/kg, route oral; conditions: plasma
[2] = Clearance in MDR1A knockout Sprague-Dawley rat at 1 mg/kg, iv by LC-MS/MS analysis; conditions: in vivo
[3] = Clearance in BCRP knockout Sprague-Dawley rat at 1 mg/kg, iv by LC-MS/MS analysis; conditions: in vivo
Liver [4] = test: Drug uptake in BCRP knockout Sprague-Dawley rat liver at 1 mg/kg, iv; format: ADME, organism-based; design: dose 1 mg/kg, route intravenous; conditions: in vivo
[5] = AUC (infinity) in MRP2 knockout Sprague-Dawley rat at 5 mg/kg, po by LC-MS/MS analysis; format: ADME, organism-based; design: time infinity, dose 5 mg/kg, route oral; conditions: plasma
Procedure, shortened: (§1)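 Male Sprague-Dawley rats (knockouts age- and weight-matched to wild type), femoral-artery and vein cannulated, recovered ≥2 days. IV/oral crossover: 1 mg/kg IV bolus on day 0, then after a 3-day washout 5 mg/kg oral gavage in 10 ml/kg 50% Cremophor EL in ethanol. Arterial plasma 0–24 h, protein-precipitated, LC-MS/MS (positive ion, 1–5000 ng/ml). Noncompartmental analysis; n=5–9.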

[6] = Tmax in MDR1A knockout Sprague-Dawley rat at 5 mg/kg, po by LC-MS/MS analysis; format: ADME, organism-based; design: dose 5 mg/kg, route oral; conditions: in vivo
[7] = AUC (infinity) in MDR1A knockout Sprague-Dawley rat at 1 mg/kg, iv by LC-MS/MS analysis; format: ADME, organism-based; design: time infinity, dose 1 mg/kg, route intravenous; conditions: plasma
[8] = Oral bioavailability in wild-type Sprague-Dawley rat at 5 mg/kg by LC-MS/MS analysis; format: ADME, organism-based; conditions: in vivo; procedure, shortened: as §1
Rattus norvegicus = test: AUC (infinity) in MRP2 knockout Sprague-Dawley rat at 1 mg/kg, iv by LC-MS/MS analysis; format: ADME, organism-based, Plasma; design: time infinity, dose 1 mg/kg, route intravenous; conditions: in vivo
[9] = Half life in BCRP knockout Sprague-Dawley rat at 5 mg/kg, po by LC-MS/MS analysis; format: ADME, organism-based; design: dose 5 mg/kg, route oral; conditions: in vivo; procedure, shortened: as §1
[10] = Drug excretion in bile duct-cannulated wild-type Sprague-Dawley rat urine at 1 mg/kg, iv up to 24 hrs; format: ADME, organism-based; design: dose 1 mg/kg, route intravenous; conditions: read-out: Drug excretion
Procedure, shortened: (§2)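 Male Sprague-Dawley rats with bile-duct and femoral cannulation, housed in metabolism cages. Given an IV bolus of 1 mg/kg in 2 ml/kg 50% Cremophor EL in ethanol. Urine, bile and feces collected in toto 0–24 h, with cage wash at 24 h. Amounts quantified by LC-MS/MS and expressed as % of dose; n=6–12.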

[11] = AUC (infinity) in wild-type Sprague-Dawley rat at 5 mg/kg, po by LC-MS/MS analysis; format: ADME, organism-based; design: time infinity, dose 5 mg/kg, route oral; conditions: plasma; procedure, shortened: as §1
[12] = Oral bioavailability in MDR1A knockout Sprague-Dawley rat at 5 mg/kg by LC-MS/MS analysis; format: ADME, organism-based; conditions: in vivo
Kidney = test: Drug uptake in MDR1A knockout Sprague-Dawley rat kidney at 1 mg/kg, iv; format: ADME, organism-based; design: dose 1 mg/kg, route intravenous; conditions: in vivo
[13] = Volume of distribution at steady state in wild-type Sprague-Dawley rat at 1 mg/kg, iv by LC-MS/MS analysis; format: ADME, organism-based; design: dose 1 mg/kg, route intravenous; conditions: in vivo, read-out: Vdss
Procedure, shortened: (§3)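 Male Sprague-Dawley rats (knockout or wild type matched for age and weight), femoral artery and vein cannulated, at least 2 days recovery. Crossover design: IV bolus 1 mg/kg on day 0 (saline with 0.2 M equivalents HCl), oral gavage 10 mg/kg on day 3 (water with 0.2 M equivalents HCl). Arterial plasma sampled to 24 h (Mdr1a oral arm to 4 h). Analysed by LC-MS/MS and noncompartmental analysis.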

[14] = Volume of distribution at steady state in MRP2 knockout Sprague-Dawley rat at 1 mg/kg, iv by LC-MS/MS analysis; format: ADME, organism-based; design: dose 1 mg/kg, route intravenous; conditions: in vivo, read-out: Vdss; procedure, shortened: as §3
[15] = Tmax in MRP2 knockout Sprague-Dawley rat at 5 mg/kg, po by LC-MS/MS analysis; format: ADME, organism-based; design: dose 5 mg/kg, route oral; conditions: in vivo; procedure, shortened: as §1
[16] = AUC (infinity) in wild-type Sprague-Dawley rat at 1 mg/kg, iv by LC-MS/MS analysis; format: ADME, organism-based; design: time infinity, dose 1 mg/kg, route intravenous; conditions: plasma
[17] = Volume of distribution at steady state in BCRP knockout Sprague-Dawley rat at 1 mg/kg, iv by LC-MS/MS analysis; format: ADME, organism-based; design: dose 1 mg/kg, route intravenous; conditions: in vivo, read-out: Vdss; procedure, shortened: as §3
[18] = Half life in BCRP knockout Sprague-Dawley rat at 1 mg/kg, iv by LC-MS/MS analysis; format: ADME, organism-based; design: dose 1 mg/kg, route intravenous; conditions: in vivo; procedure, shortened: as §3
Liver [19] = test: Drug uptake in MDR1A knockout Sprague-Dawley rat liver at 1 mg/kg, iv; format: ADME, organism-based; design: dose 1 mg/kg, route intravenous; conditions: in vivo
[20] = Tmax in wild-type Sprague-Dawley rat at 5 mg/kg, po by LC-MS/MS analysis; format: ADME, organism-based; design: dose 5 mg/kg, route oral; conditions: in vivo; procedure, shortened: as §1
[21] = Drug excretion in bile duct-cannulated BCRP knockout Sprague-Dawley rat feces at 1 mg/kg, iv up to 24 hrs; format: ADME, organism-based; design: dose 1 mg/kg, route intravenous; conditions: faeces, read-out: Drug excretion; procedure, shortened: as §2
[22] = Drug excretion in bile duct-cannulated wild-type Sprague-Dawley rat feces at 1 mg/kg, iv up to 24 hrs; format: ADME, organism-based; design: dose 1 mg/kg, route intravenous; conditions: faeces, read-out: Drug excretion; procedure, shortened: as §2
[23] = Half life in wild-type Sprague-Dawley rat at 5 mg/kg, po by LC-MS/MS analysis; format: ADME, organism-based; design: dose 5 mg/kg, route oral; conditions: in vivo; procedure, shortened: as §1
[24] = Drug excretion in bile duct-cannulated MDR1A knockout Sprague-Dawley rat feces at 1 mg/kg, iv up to 24 hrs; format: ADME, organism-based; design: dose 1 mg/kg, route intravenous; conditions: faeces, read-out: Drug excretion; procedure, shortened: as §2
[25] = Cmax in MRP2 knockout Sprague-Dawley rat at 5 mg/kg, po by LC-MS/MS analysis; format: ADME, organism-based; design: dose 5 mg/kg, route oral; conditions: in vivo; procedure, shortened: as §1

AUC(0-inf) [1]: 746 ng·h/mL
clearance [2]: 66.7 mL/min/kg
clearance [3]: 102 mL/min/kg
Drug uptake (Liver [4]): Active
AUC(0-inf) [5]: 622 ng·h/mL
Tmax [6]: 1.2 h
AUC(0-inf) [7]: 303 ng·h/mL
bioavailability [8]: 12%
AUC (Rattus norvegicus): 375 ng·h/mL
half-life [9]: 5.3 h
dose excreted at 24 h [10]: 3.1%
AUC(0-inf) [11]: 88 ng·h/mL
bioavailability [12]: 47%
Drug uptake (Kidney): Active
Vd [13]: 30.3 L/kg
Vd [14]: 28.6 L/kg
Tmax [15]: 0.9 h
AUC(0-inf) [16]: 172 ng·h/mL
Vd [17]: 29.1 L/kg
half-life [18]: 6.4 h
Drug uptake (Liver [19]): Active
Tmax [20]: 0.8 h
dose excreted at 24 h [21]: 1%
dose excreted at 24 h [22]: 2.3%
half-life [23]: 4.4 h
dose excreted at 24 h [24]: 0.21%
Cmax [25]: 151 ng/mL
SMILES: CC(=O)O[C@H]1C(=O)[C@@]2(C)[C@H]([C@H](OC(=O)c3ccccc3)[C@]3(O)C[C@H](OC(=O)[C@H](O)[C@@H](NC(=O)c4ccccc4)c4ccccc4)C(C)=C1C3(C)C)[C@]1(OC(C)=O)CO[C@@H]1C[C@@H]2O [PACLITAXEL]
